Assay results: ChEMBL document CHEMBL3124841, “Discovery of vinyl sulfones as a novel class of neuroprotective agents toward Parkinson's disease therapy” (J Med Chem, 2014)
Activity calls are given as the source filed them. The rule behind the calls is not given here.

Tests used:
[1] = molecular target: T1, Nuclear factor erythroid 2-related factor 2 (Mus musculus) (UniProt Q60795); assay: Induction of Nrf2-dependent GCLM gene expression in mouse CATH.a cells at 10 uM after 6 hrs by RT-PCR analysis relative to control; assay type: cell-based
T1 sequence (whole entry): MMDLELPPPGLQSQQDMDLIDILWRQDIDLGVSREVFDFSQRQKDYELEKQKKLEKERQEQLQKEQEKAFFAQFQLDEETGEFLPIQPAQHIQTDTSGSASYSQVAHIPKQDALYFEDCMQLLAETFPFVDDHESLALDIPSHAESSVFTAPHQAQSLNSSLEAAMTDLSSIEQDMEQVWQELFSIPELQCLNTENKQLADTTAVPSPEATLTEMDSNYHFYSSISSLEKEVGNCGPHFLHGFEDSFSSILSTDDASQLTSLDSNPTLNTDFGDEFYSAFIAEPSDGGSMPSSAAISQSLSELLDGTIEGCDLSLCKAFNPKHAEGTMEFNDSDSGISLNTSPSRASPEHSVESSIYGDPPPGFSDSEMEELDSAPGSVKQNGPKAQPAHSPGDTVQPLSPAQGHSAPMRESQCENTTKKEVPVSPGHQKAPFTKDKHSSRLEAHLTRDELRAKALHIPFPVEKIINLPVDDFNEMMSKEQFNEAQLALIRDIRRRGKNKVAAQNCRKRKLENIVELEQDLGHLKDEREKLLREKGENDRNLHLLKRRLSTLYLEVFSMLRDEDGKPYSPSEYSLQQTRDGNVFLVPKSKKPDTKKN
Procedure, shortened: (§1)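 CATH.a cells grown in RPMI 1640 with 8% horse serum and 4% FBS, exposed to graded concentrations for 6 h. mRNA analysed by RT-PCR with gene-specific primers, products run on 1% agarose gel, band densitometry normalized to GAPDH. At least duplicate cultures; fold induction versus untreated control ± SEM.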

[2] = molecular target: T1, Nuclear factor erythroid 2-related factor 2 (Mus musculus); assay: Induction of Nrf2-dependent GCLC gene expression in mouse CATH.a cells at 2 uM after 6 hrs by RT-PCR analysis relative to control; assay type: cell-based; procedure, shortened: as §1
[3] = molecular target: T1, Nuclear factor erythroid 2-related factor 2 (Mus musculus); assay: Induction of Nrf2-dependent NQO1 gene expression in mouse CATH.a cells after 6 hrs by RT-PCR analysis; assay type: cell-based; procedure, shortened: as §1
[4] = molecular target: T1, Nuclear factor erythroid 2-related factor 2 (Mus musculus); assay: Induction of Nrf2 nuclear translocation in mouse CATH.a cells at 10 uM after 3 hrs by western blot analysis relative to control; assay type: cell-based
Procedure, shortened: (§2)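 Mouse DAergic CATH.a cells treated at various concentrations for 3 h. Nuclei isolated by hypotonic HEPES buffer/NP-40 lysis, then nuclear proteins extracted in 400 mM NaCl HEPES buffer. Nrf2 Western blot with lamin B as nuclear marker, chemiluminescent detection, densitometry. At least duplicate cultures, expressed as fold induction over untreated control ± SEM.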

[5] = molecular target: T1, Nuclear factor erythroid 2-related factor 2 (Mus musculus); assay: Induction of Nrf2 nuclear translocation in mouse CATH.a cells at 1 uM after 3 hrs by western blot analysis; assay type: cell-based; procedure, shortened: as §2
[6] = molecular target: T1, Nuclear factor erythroid 2-related factor 2 (Mus musculus); assay: Induction of Nrf2 nuclear translocation in mouse CATH.a cells after 3 hrs by western blot analysis; assay type: cell-based; procedure, shortened: as §2
[7] = molecular target: T1, Nuclear factor erythroid 2-related factor 2 (Mus musculus); assay: Induction of Nrf2-dependent HO1 protein level in mouse BV-2 cells at 20 uM after 24 hrs by sandwich ELISA relative to control; assay type: cell-based
Procedure, shortened: (§3)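 Murine BV-2 microglia in DMEM/10% FBS, 2.0 × 10⁴ cells per well, treated at 20 μM for 24 h in triplicate. Lysates in NP-40 Tris buffer (pH 8.0) diluted tenfold; HO-1 measured by sandwich ELISA with HRP-streptavidin and Amplex Red fluorescence (ex 530/em 590 nm). Expressed as % of 0.04% DMSO vehicle control ± SEM; sulforaphane 5 μM as reference.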

[8] = molecular target: T1, Nuclear factor erythroid 2-related factor 2 (Mus musculus); assay: Induction of Nrf2-dependent HO1 protein level in mouse BV-2 cells at 20 uM after 24 hrs by sandwich ELISA; assay type: cell-based; procedure, shortened: as §3
[9] = Cytotoxicity against mouse CATH.a cells assessed as cell viability at 0.1 to 2 uM after 72 hrs by LDH activity assay; assay type: cell-based
Procedure, shortened: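 Seeded at 2.4 × 10⁴ CATH.a cells/well and exposed to the agent alone for 72 h. LDH in culture medium measured with 0.26 mM NADH, 2.87 mM pyruvate in 100 mM potassium phosphate pH 7.4; absorbance at 340 nm followed 5 min at 2 s intervals, room temperature. Duplicate cultures minimum; % untreated control ± SEM.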

Mus musculus [10] = assay: Inhibition of motor deficits in MPTP-induced C57Bl/6 mouse parkinson's disease model assessed as time taken to climb down at 10 mg/kg/day, po for 3 days administered first dose at 24 hrs prior to first injection of 4X 20 mg/kg, ip MPTP challenge by vertical grid test (reference value: 22.4 +/-3.9 s); assay type: functional
[11] = Cytotoxicity against mouse CATH.a cells assessed as cell viability at 0.1 to 2 uM after 72 hrs by ATP assay; assay type: cell-based
Procedure, shortened: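 CATH.a cells seeded at 2.4 × 10⁴ cells/well, exposed to the agent alone for 72 h. Viability read as cellular ATP by CellTiter-Glo luminescence (2 min lysis, 10 min room temperature, 1 min read). At least duplicate cultures, percent of untreated control ± SEM.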

[12] = molecular target: T1, Nuclear factor erythroid 2-related factor 2 (Mus musculus); assay: Induction of Nrf2-dependent GCLM protein expression in mouse CATH.a cells at 0.1 uM after 24 hrs by western blot analysis; assay type: cell-based
Procedure, shortened: (§4)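 Cells (CATH.a) exposed to graded concentrations for 24 h, lysed in RIPA buffer with protease inhibitors. Equal protein separated on 10% SDS gel, blotted; primary antibodies overnight at 4 °C, HRP secondary, chemiluminescence. Densitometry normalized to β-actin. At least duplicate cultures, fold of untreated control ± SEM.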

[13] = molecular target: T1, Nuclear factor erythroid 2-related factor 2 (Mus musculus); assay: Induction of Nrf2-dependent GCLM gene expression in mouse CATH.a cells at 0.1 uM after 6 hrs by RT-PCR analysis; assay type: cell-based; procedure, shortened: as §1
[14] = molecular target: T1, Nuclear factor erythroid 2-related factor 2 (Mus musculus); assay: Induction of Nrf2-dependent NQO1 gene expression in mouse CATH.a cells at 0.1 uM after 6 hrs by RT-PCR analysis; assay type: cell-based; procedure, shortened: as §1
Mus musculus [15] = species on record: Mus musculus; assay: Neuroprotection against BH4-induced mouse CATH.a cell death assessed as cell viability at >0.1 uM treated for 20 hrs prior to BH4 challenge for 24 hrs by LDH activity assay; assay type: functional
Procedure, shortened: (§5)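 CATH.a cells at 2.4 × 10⁴/well given graded concentrations for 20 h, then 200 μM BH4 for an additional 24 h. Medium LDH activity from NADH oxidation with pyruvate, pH 7.4, read at 340 nm over 5 min. At least duplicate cultures, % untreated control ± SEM, compared against BH4-treated group.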

Mus musculus [16] = species on record: Mus musculus; assay: Neuroprotection against BH4-induced mouse CATH.a cell death assessed as cell viability at >0.1 uM treated for 20 hrs prior to BH4 challenge for 24 hrs by ATP assay; assay type: functional
Procedure, shortened: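 CATH.a cells (2.4 × 10⁴/well) pretreated with graded concentrations for 20 h, then challenged with 200 μM BH4 for a further 24 h. Viability as cellular ATP by CellTiter-Glo luminescence. At least duplicate cultures, percent of untreated control ± SEM, compared with BH4-treated cells.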

Mus musculus [17] = species on record: Mus musculus; assay: Neuroprotection against BH4-induced mouse CATH.a cell death assessed as cell viability at 0.1 uM treated for 20 hrs prior to BH4 challenge for 24 hrs by LDH activity assay; assay type: functional; procedure, shortened: as §5
[18] = molecular target: T1, Nuclear factor erythroid 2-related factor 2 (Mus musculus); assay: Induction of Nrf2-dependent GCLC protein expression in mouse CATH.a cells after 24 hrs by western blot analysis; assay type: cell-based; procedure, shortened: as §4

**Q.** Which fold change (FC) [1] does the source give for `COc1ccccc1S(=O)(=O)/C=C/c1ccccc1Cl` here?
**A.** 2.56

**Q.** What about the fold change (FC) [2] of the same compound?
**A.** 1.41

**Q.** What about the Activity [3] of the same compound?
**A.** Dose-dependent effect

**Q.** And the fold change (FC) [4]?
**A.** 3.5

**Q.** What about the Activity [5] of the same compound?
**A.** Active

**Q.** What about the Activity [6] of the same compound?
**A.** Dose-dependent effect

**Q.** And the fold change (FC) [7]?
**A.** 3.8

**Q.** What about the Activity [8] of the same compound?
**A.** 382%

**Q.** And the Activity [9]?
**A.** Non-toxic

**Q.** What about the Time (Mus musculus [10]) of the same compound?
**A.** 6.3 s

**Q.** And the Activity [11]?
**A.** Non-toxic

**Q.** What about the Activity [12] of the same compound?
**A.** inactive

**Q.** And the Activity [13]?
**A.** inactive

**Q.** What about the Activity [14] of the same compound?
**A.** inactive

**Q.** What about the Activity (Mus musculus [15]) of the same compound?
**A.** Active

**Q.** What about the Activity (Mus musculus [16]) of the same compound?
**A.** Active

**Q.** And the Activity (Mus musculus [17])?
**A.** Active

**Q.** And the Activity [18]?
**A.** Dose-dependent effect
